Results on one compound are retold here after publication PMC9064899 (The FEBS journal, 2021).

The target of one experiment is T1, UBIAD1 C147S (Homo sapiens, UniProt Q9Y5Z9).
T1 sequence (Q9Y5Z9 2-338): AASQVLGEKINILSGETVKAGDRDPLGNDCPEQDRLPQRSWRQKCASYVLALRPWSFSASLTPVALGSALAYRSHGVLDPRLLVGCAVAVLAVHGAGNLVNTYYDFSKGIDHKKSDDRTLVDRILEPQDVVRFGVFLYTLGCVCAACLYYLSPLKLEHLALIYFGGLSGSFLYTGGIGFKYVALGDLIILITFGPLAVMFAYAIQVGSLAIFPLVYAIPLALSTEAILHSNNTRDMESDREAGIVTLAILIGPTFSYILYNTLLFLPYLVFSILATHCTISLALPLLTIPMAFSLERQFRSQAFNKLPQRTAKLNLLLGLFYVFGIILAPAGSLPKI
The experiment is described as follows: Cell-based UBIAD1 functional assay. The settings on record: 1 μM vitamin K3. In short, it runs like this: (§1)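 Wild-type or mutant human UBIAD1 in pCI-neo was transiently transfected into Ubiad1-knockout FIXgla-PC/HEK293 cells (DMEM/F12, 10% FBS). […] After 24 h, carboxylated FIXgla-PC in the medium was measured by ELISA. Activity was normalized to wild type (100%), and EC50 came from a curve fit. Mean ± SD, n=3 independent experiments.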

Experiment [1] relates to UBIAD1-deficient FIXgla-PC/HEK293 reporter cells. In words: VKD carboxylation of FIXgla-PC supported by K vitamins in UBIAD1-knockout cells. The format is cell-based, human. Conditions: UBIAD1-deficient (knockout) FIXgla-PC/HEK293 cells. In short, it runs like this:
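Ubiad1-knockout FIXgla-PC/HEK293 reporter cells were cultured for 24 h with increasing concentrations of vitamin K1, MK-4, vitamin K3, or menaquinones with 1–4 or 7 isoprene units. K vitamin stocks were made in polyethoxylated castor oil. Carboxylated FIXgla-PC was determined by ELISA, and half-maximal stimulation concentration (EC50) came from curve fitting. Mean ± SD.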

The target of the next experiment is T2, UBIAD1 R54A (Homo sapiens, UniProt Q9Y5Z9, R54A).
T2 sequence (Q9Y5Z9 1-338 R54A): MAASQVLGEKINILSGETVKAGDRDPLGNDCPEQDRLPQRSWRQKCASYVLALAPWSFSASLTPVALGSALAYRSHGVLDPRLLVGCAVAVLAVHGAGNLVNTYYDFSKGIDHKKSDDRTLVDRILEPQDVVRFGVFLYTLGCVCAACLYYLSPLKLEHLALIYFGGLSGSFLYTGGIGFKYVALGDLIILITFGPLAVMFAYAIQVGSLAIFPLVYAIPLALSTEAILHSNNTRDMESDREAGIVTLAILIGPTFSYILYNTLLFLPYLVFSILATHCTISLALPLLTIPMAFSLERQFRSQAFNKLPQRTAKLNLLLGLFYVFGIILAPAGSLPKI
In words: Cell-based UBIAD1 functional assay. In short, it runs like this:
as §1

The target of a further experiment is T3, UBIAD1 D236E (Homo sapiens, UniProt Q9Y5Z9, D236E).
T3 sequence (Q9Y5Z9 1-338 D236E): T2 sequence (Q9Y5Z9 1-338 R54A) with A54R, D236E
The experiment is described as follows: Cell-based UBIAD1 functional assay. An outline of the steps: as §1

The target of another experiment is T4, UBIAD1 G186R (Homo sapiens, UniProt Q9Y5Z9, G186R).
T4 sequence (Q9Y5Z9 1-338 G186R): T2 sequence (Q9Y5Z9 1-338 R54A) with A54R, G186R
The experiment is described as follows: Cell-based UBIAD1 functional assay. An outline of the steps: as §1

The target of another experiment is T5, UBIAD1 D236A (Homo sapiens, UniProt Q9Y5Z9, D236A).
T5 sequence (Q9Y5Z9 1-338 D236A): T2 sequence (Q9Y5Z9 1-338 R54A) with A54R, D236A
The experiment is described as follows: Cell-based UBIAD1 functional assay. In short, it runs like this:
as §1

In another experiment the target is T6, wild-type UBIAD1 (Homo sapiens, UniProt Q9Y5Z9).
T6 sequence (Q9Y5Z9 1-338): T2 sequence (Q9Y5Z9 1-338 R54A) with A54R
The experiment is described as follows: Cell-based UBIAD1 functional assay. In short, it runs like this:
as §1

Residue numbers refer to the chain shown, from its start. Several values for one entry are separate records, joined by “and”; a condition that tells them apart may be missing. Equal entries are not always repeated.

As usually defined, the EC50 is the concentration at which the effect is half-maximal. Read a low EC50 as greater potency. With `CC1=CC(=O)c2ccccc2C1=O` [vitamin K3, menadione], the “Vitamin K-dependent carboxylation Activity ± SD” value on UBIAD1 C147S is 100.5 ± 3.7%; on UBIAD1 R54A (R54A, 1 μM vitamin K3) it was 79.8 ± 2.6%; on UBIAD1 D236E (D236E, 1 μM vitamin K3), 107.1 ± 4.9%; at UBIAD1 G186R (G186R, 1 μM vitamin K3), 57.1 ± 1.1%; on UBIAD1 D236A (D236A, 1 μM vitamin K3), 32% and 32.5 ± 0.9%; at wild-type UBIAD1 (WT, 1 μM vitamin K3, WT normalized to 100%), 100 ± 2.4%. For the same compound, the “support of VKD carboxylation of reporter protein” value in experiment [1] is “fails to carboxylate the reporter protein”. Moreover, the EC50 was determined as 84 ± 11.6 nM at UBIAD1 R54A, 22.6 ± 2.2 nM on UBIAD1 D236E, 90 ± 17.6 nM on UBIAD1 D236A and 3.7 ± 0.4 nM on wild-type UBIAD1. For the same compound, at UBIAD1 D236E (D236E vs D236A), the “EC50 value of vitamin K3 lower than that of D236A” value came out at 4 fold. The “increase of EC50 value of vitamin K3 vs wild-type” value is recorded as 6 fold on UBIAD1 D236E (D236E vs WT) and 60 fold on UBIAD1 G186R (G186R vs WT).
